Measured values: ChEMBL document CHEMBL2016487, “Pyrazolopyrimidines as dual Akt/p70S6K inhibitors” (Bioorg Med Chem Lett, 2012)

What was measured:
[1] = molecular target: T1, Ribosomal protein S6 kinase beta-1 (Homo sapiens, UniProt P23443); assay: Inhibition of p70S6K after 3 hrs by luciferase based chemiluminescence assay
[2] = molecular target: T2, RAC-alpha serine/threonine-protein kinase (Homo sapiens, UniProt P31749); assay: Inhibition of AKT1 after 3 hrs by luciferase based chemiluminescence assay
T2 sequence (P31749 whole entry): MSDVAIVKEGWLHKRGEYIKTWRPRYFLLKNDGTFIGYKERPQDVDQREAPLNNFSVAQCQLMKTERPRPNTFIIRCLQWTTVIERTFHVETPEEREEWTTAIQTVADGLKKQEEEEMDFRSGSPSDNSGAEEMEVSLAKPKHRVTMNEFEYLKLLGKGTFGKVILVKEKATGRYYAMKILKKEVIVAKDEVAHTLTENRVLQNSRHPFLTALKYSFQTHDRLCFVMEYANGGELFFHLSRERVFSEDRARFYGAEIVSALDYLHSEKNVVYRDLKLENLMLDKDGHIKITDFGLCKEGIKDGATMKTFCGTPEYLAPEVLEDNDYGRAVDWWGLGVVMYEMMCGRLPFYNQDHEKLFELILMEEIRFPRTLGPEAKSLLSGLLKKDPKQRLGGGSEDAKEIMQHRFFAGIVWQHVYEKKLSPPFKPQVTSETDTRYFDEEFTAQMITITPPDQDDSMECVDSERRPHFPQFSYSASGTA

[3] = molecular target: T1, Ribosomal protein S6 kinase beta-1; assay: Inhibition of p70S6K-mediated ribosomal protein S6 phosphorylation in human A549 cells after 3 hrs by chemiluminescence assay; assay type: cell-based
Procedure, shortened: (§1)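 A549 or PC-3 cells seeded at 7.5 × 10³ cells/well in DMEM with heat-inactivated 10% FBS, 1% penicillin–streptomycin, 1% non-essential amino acids, grown 48 h at 37 °C, 5% CO₂. Treated 3 h with compound at 1.2–300 nM, triplicate, 0.2% DMSO final. Fixed in 4% formaldehyde, blocked, probed with anti-phospho-S6 (Ser240/244) and anti-total-S6 overnight at 4 °C, chemiluminescent read-out.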

[4] = molecular target: T1, Ribosomal protein S6 kinase beta-1; assay: Inhibition of p70S6K-mediated ribosomal protein S6 phosphorylation in human PC3 cells after 3 hrs by chemiluminescence assay; assay type: cell-based, PC-3; procedure, shortened: as §1
[5] = molecular target: T2, RAC-alpha serine/threonine-protein kinase; assay: Inhibition of AKT1-mediated GSK3beta phosphorylation in human PC3 cells after 3 hrs by chemiluminescence assay; assay type: cell-based, PC-3
Procedure, shortened: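 PC-3 cells seeded at 7.5 × 10³ cells/well, grown 24 h, then serum-starved 24 h. Compound treatment 3 h in triplicate (0.2% DMSO final), followed by 100 ng/ml IGF1 for 30 min. Fixed and processed as a cell ELISA using anti-phospho-GSK3β (S9) and anti-total-GSK3β antibodies, chemiluminescent read-out.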

[6] = Drug metabolism in mouse liver microsomes at 15 uM after 30 mins; assay type: ADME, Microsome; conditions: read-out: Drug metabolism
Procedure, shortened: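 Mouse liver microsomes at 0.5 mg/mL, incubated 30 min with compound at 15 µM; value reported as % conversion.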

PC-3 = assay: Anticancer activity against human PC3 prostate tumor cell xenografted model at 100 mg/kg, po qd for 15 days; assay type: functional; conditions: PC-3, 360 h, read-out: TGI
[7] = Clearance in rat at 5 mg/kg; assay type: ADME, organism-based; design: dose 5 mg/kg; conditions: in vivo
[8] = Volume of distribution in rat at 5 mg/kg; assay type: ADME, organism-based; design: dose 5 mg/kg; conditions: in vivo
[9] = Half life in rat at 5 mg/kg, iv; assay type: ADME, organism-based; design: dose 5 mg/kg, route intravenous; conditions: in vivo
[10] = Half life in rat at 5 mg/kg, po; assay type: ADME, organism-based; design: dose 5 mg/kg, route oral; conditions: in vivo
[11] = Oral bioavailability in rat at 5 mg/kg; assay type: ADME, organism-based; conditions: in vivo
[12] = Cmax in rat at 5 mg/kg, iv; assay type: ADME, organism-based; design: dose 5 mg/kg, route intravenous; conditions: in vivo
[13] = Cmax in rat at 5 mg/kg, po; assay type: ADME, organism-based; design: dose 5 mg/kg, route oral; conditions: in vivo
Rattus norvegicus [14] = assay: Dose normalized AUC in rat at 5 mg/kg, iv; assay type: ADME, organism-based; design: dose 5 mg/kg, route intravenous; conditions: in vivo
Rattus norvegicus [15] = assay: Dose normalized AUC in rat at 5 mg/kg, po; assay type: ADME, organism-based; design: dose 5 mg/kg, route oral; conditions: in vivo
[16] = Plasma concentration in mouse at 100 mg/kg after 1 hr; assay type: ADME, organism-based; design: dose 100 mg/kg
Procedure, shortened: (§2)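 Mouse plasma levels measured 1 and 4 h after a 100 mg/kg dose.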

[17] = Plasma concentration in mouse at 100 mg/kg after 4 hrs; assay type: ADME, organism-based; design: dose 100 mg/kg; procedure, shortened: as §2
[18] = Clearance in rat at 2.5 mg/kg; assay type: ADME, organism-based; design: dose 2.5 mg/kg; conditions: in vivo
[19] = Volume of distribution in rat at 2.5 mg/kg; assay type: ADME, organism-based; design: dose 2.5 mg/kg; conditions: in vivo
[20] = Half life in rat at 2.5 mg/kg, iv; assay type: ADME, organism-based; design: dose 2.5 mg/kg, route intravenous; conditions: in vivo
[21] = Half life in rat at 2.5 mg/kg, po; assay type: ADME, organism-based; design: dose 2.5 mg/kg, route oral; conditions: in vivo
[22] = Oral bioavailability in rat at 2.5 mg/kg; assay type: ADME, organism-based; conditions: in vivo
[23] = Cmax in rat at 2.5 mg/kg, iv; assay type: ADME, organism-based; design: dose 2.5 mg/kg, route intravenous; conditions: in vivo
[24] = Cmax in rat at 2.5 mg/kg, po; assay type: ADME, organism-based; design: dose 2.5 mg/kg, route oral; conditions: in vivo
Rattus norvegicus [25] = assay: Dose normalized AUC in rat at 2.5 mg/kg, iv; assay type: ADME, organism-based; design: dose 2.5 mg/kg, route intravenous; conditions: in vivo
Rattus norvegicus [26] = assay: Dose normalized AUC in rat at 2.5 mg/kg, po; assay type: ADME, organism-based; design: dose 2.5 mg/kg, route oral; conditions: in vivo
[27] = Plasma concentration in mouse at 30 mg/kg after 4 hrs; assay type: ADME, organism-based; design: dose 30 mg/kg

T1 sequence (P23443 whole entry): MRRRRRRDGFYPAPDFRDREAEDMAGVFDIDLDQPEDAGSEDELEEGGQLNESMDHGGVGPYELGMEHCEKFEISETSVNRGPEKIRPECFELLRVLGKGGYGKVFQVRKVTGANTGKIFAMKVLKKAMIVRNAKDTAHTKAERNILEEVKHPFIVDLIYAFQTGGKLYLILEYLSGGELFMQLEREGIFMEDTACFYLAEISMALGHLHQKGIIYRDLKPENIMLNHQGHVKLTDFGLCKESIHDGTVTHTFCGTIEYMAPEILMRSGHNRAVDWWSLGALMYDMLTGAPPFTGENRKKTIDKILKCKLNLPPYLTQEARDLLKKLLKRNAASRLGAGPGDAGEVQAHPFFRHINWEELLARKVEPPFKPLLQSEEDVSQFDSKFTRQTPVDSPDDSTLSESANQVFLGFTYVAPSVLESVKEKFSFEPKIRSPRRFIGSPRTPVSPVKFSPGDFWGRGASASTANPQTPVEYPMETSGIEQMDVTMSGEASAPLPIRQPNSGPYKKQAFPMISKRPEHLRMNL

Row | SMILES | IC50 [1] [µM] | IC50 [2] [µM] | IC50 [3] [µM] | IC50 [4] [µM] | IC50 [5] [µM] | metabolised at 0.5 h, 15 µM [6] [%] | concentration at 1 h [16] [nM] | further results
1 | Cc1c(NCCN2CCCC2)cc(C(=O)Nc2ccccc2)cc1N1CCN(c2ncnc3[nH]nc(Br)c23)CC1 | 0.001 | 0.013 | 0.014 | 0.19 | 7.81 | – | – | –
2 | Cc1c(NCCN2CCCC2)cc(Cl)cc1N1CCN(c2ncnc3[nH]nc(Br)c23)CC1 | 0.002 | 0.042 | 0.094 | 0.446 | 1.27 | 19 | – | –
3 | CCc1n[nH]c2ncnc(N3CCN(c4cc(Cl)cc(NCCN(C)C)c4C)CC3)c12 | 0.002 | – | 0.045 | 0.211 | 9.03 | 29 | – | inhibition in vivo at 100 mg/kg (PC-3): 49%
4 | CCC(=O)c1cc(NCCN2CCCC2)c(C)c(N2CCN(c3ncnc4[nH]nc(Br)c34)CC2)c1 | 0.001 | 0.005 | 0.018 | 0.025 | 0.976 | – | 2000 | clearance [7]: 49 mL/min/kg; Vd [8]: 10.5 L/kg; half-life [9]: 3.1 h; half-life [10]: 2.9 h; bioavailability [11]: 28%; Cmax [12]: 1440 nM; Cmax [13]: 140 nM; AUC/dose (Rattus norvegicus [14]): 0.56 µM·kg·h/mg; AUC/dose (Rattus norvegicus [15]): 0.15 µM·kg·h/mg; concentration at 4 h [17]: 2000 nM
5 | Cc1c(NCCN2CCCC2)cc(OCC(C)C)cc1N1CCN(c2ncnc3[nH]nc(Br)c23)CC1 | 0.001 | 0.009 | 0.037 | 0.214 | 0.7 | – | 1200 | clearance [7]: 79.5 mL/min/kg; Vd [8]: 14.7 L/kg; half-life [9]: 2.5 h; half-life [10]: 1.7 h; bioavailability [11]: 13%; Cmax [12]: 1150 nM; Cmax [13]: 70 nM; AUC/dose (Rattus norvegicus [14]): 0.35 µM·kg·h/mg; AUC/dose (Rattus norvegicus [15]): 0.05 µM·kg·h/mg; concentration at 4 h [17]: 1300 nM
6 | Cc1noc(-c2cc(NCCN3CCCC3)c(C)c(N3CCN(c4ncnc5[nH]nc(Br)c45)CC3)c2)n1 | 0.001 | 0.006 | 0.013 | 0.047 | 0.665 | – | 300 | clearance [18]: 73 mL/min/kg; Vd [19]: 14.2 L/kg; half-life [20]: 2.4 h; half-life [21]: 2.9 h; bioavailability [22]: 10%; Cmax [23]: 370 nM; Cmax [24]: 10 nM; AUC/dose (Rattus norvegicus [25]): 0.45 µM·kg·h/mg; AUC/dose (Rattus norvegicus [26]): 0.05 µM·kg·h/mg; concentration at 4 h [27]: 100 nM
7 | Cc1c(NCCN(C)C)cc(Cl)cc1N1CCN(c2ncnc3[nH]nc(Br)c23)CC1 | 0.002 | – | 0.043 | 0.141 | 4.28 | 50 | – | –
